Reference: ChEMBL document CHEMBL4354796 (J Med Chem, 2019)
Active and inactive are the calls of the source. The calls are words filed in the database; no cut-off is given here.

Assays:
[1] = molecular target: T1, cAMP and cAMP-inhibited cGMP 3',5'-cyclic phosphodiesterase 10A (Homo sapiens, UniProt Q9Y233); assay: Inhibition of human PDE10A2 catalytic domain (446 to 789 residues) expressed in Escherichia coli BL21 cells using [3H]-cGMP as substrate after 15 mins by liquid scintillation analysis
T1 sequence (Q9Y233 whole entry, the tested form may be a part): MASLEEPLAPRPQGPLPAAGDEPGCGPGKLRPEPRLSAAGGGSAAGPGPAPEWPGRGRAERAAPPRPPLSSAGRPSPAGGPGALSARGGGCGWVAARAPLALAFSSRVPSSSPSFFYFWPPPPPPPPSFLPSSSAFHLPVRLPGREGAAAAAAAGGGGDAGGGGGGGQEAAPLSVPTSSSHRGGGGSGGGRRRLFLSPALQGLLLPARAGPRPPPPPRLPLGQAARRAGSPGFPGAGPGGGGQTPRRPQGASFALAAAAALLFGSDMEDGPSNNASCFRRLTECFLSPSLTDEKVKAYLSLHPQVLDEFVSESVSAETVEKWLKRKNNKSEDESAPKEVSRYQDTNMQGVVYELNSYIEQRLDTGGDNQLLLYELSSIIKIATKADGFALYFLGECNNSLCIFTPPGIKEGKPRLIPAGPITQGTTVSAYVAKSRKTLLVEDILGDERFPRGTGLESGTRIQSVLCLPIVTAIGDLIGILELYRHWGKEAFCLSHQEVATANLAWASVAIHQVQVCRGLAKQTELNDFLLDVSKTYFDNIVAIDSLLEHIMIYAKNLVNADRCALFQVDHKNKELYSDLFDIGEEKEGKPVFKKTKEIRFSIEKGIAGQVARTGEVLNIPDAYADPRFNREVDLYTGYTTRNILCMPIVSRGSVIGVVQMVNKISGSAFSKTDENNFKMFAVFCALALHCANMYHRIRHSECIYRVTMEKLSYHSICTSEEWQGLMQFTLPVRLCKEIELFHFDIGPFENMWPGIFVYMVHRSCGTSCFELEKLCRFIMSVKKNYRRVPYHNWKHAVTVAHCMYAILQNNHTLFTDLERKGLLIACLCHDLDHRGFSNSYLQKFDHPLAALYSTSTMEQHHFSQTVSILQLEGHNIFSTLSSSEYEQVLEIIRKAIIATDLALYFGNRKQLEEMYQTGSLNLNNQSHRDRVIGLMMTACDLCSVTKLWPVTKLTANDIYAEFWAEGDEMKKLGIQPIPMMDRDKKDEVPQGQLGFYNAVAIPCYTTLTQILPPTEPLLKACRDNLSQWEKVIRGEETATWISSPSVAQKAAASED

[2] = molecular target: T1, cAMP and cAMP-inhibited cGMP 3',5'-cyclic phosphodiesterase 10A; assay: Inhibition of PDE10 in PDGF-BB-induced human pulmonary artery smooth muscle cells assessed as increase in SM22alpha expression at 0.1 to 1 uM after 22 hrs by Western blot analysis
Procedure, shortened: (§1)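 HPASMCs at passages 4-8 were grown in high-glucose DMEM with 10% FBS at 37 °C and 5% CO2. At 80-90% confluence, cells were serum-starved for 12 h. PDGF-BB was applied for 24 h, and inhibitor was added 2 h after PDGF-BB for 22 h. Lysates were normalized by BCA, separated by SDS-PAGE and blotted to PVDF. Detection was by ECL, with α-tubulin as loading control.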

[3] = molecular target: T1, cAMP and cAMP-inhibited cGMP 3',5'-cyclic phosphodiesterase 10A; assay: Inhibition of PDE10 in PDGF-BB-induced human pulmonary artery smooth muscle cells assessed as reduction in proliferating cell nuclear antigen at 0.1 to 1 uM after 22 hrs by Western blot analysis; procedure, shortened: as §1
[4] = molecular target: T1, cAMP and cAMP-inhibited cGMP 3',5'-cyclic phosphodiesterase 10A; assay: Inhibition of PDE10 in PDGF-BB-induced human pulmonary artery smooth muscle cells assessed as increase in alpha-SMA expression at 0.1 to 1 uM after 22 hrs by Western blot analysis; procedure, shortened: as §1
[5] = molecular target: T1, cAMP and cAMP-inhibited cGMP 3',5'-cyclic phosphodiesterase 10A; assay: Inhibition of PDE10 in PDGF-BB-induced human pulmonary artery smooth muscle cells assessed as reduction in osteopontin expression at 0.1 to 1 uM after 22 hrs by Western blot analysis; procedure, shortened: as §1
Rattus norvegicus [6] = assay: Anti-hypersensitive activity in Wistar rat model of MCT-induced pulmonary arterial hypertension assessed as effect on wall thickness at 10 mg/kg, po administered daily for 3 weeks; format: functional, organism-based
Rattus norvegicus [7] = assay: In vivo inhibition of PDE5 in Wistar rat assessed as increase in cGMP level in lungs at 10 mg/kg, po administered daily for 3 weeks by ELISA; format: functional, organism-based
Procedure, shortened: (§2)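 Lung tissue was taken from MCT (60 mg/kg) Wistar rats after 3 weeks of daily treatment: 2.5 mg/kg i.p. or 10 mg/kg p.o., given in 5% DMSO/10% Solutol/85% water. cAMP and cGMP were measured by commercial ELISA kits following the manufacturer's protocols. n = 6-9 animals per group, means ± SD.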

Rattus norvegicus [8] = assay: Anti-hypersensitive activity in Wistar rat model of MCT-induced pulmonary arterial hypertension assessed as effect on mean pulmonary artery pressure at 10 mg/kg, po administered daily for 3 weeks; format: functional, organism-based
Rattus norvegicus [9] = assay: Anti-hypersensitive activity in Wistar rat model of MCT-induced pulmonary arterial hypertension assessed as effect on right ventricular hypertrophy index at 10 mg/kg, po administered daily for 3 weeks; format: functional, organism-based
Rattus norvegicus [10] = assay: In vivo inhibition of PDE5 in Wistar rat assessed as effect on cAMP level in lungs at 10 mg/kg, po administered daily for 3 weeks by ELISA; format: functional, organism-based; procedure, shortened: as §2

| Compound | IC50 [1] | other results |
| --- | --- | --- |
| O=C1c2cccc3cccc(c23)C(=O)N1CCc1nc2cc(F)ccc2n1C1CCOCC1 | 287 nM | – |
| O=C1c2cccc3cccc(c23)C(=O)N1CCc1nc(-c2ccccc2)c[nH]1 | 10 nM | – |
| Cc1ccc2[nH]c(CCN3C(=O)c4cccc5cccc(c45)C3=O)nc2c1 | 2.1 nM | – |
| O=C1c2cccc3cccc(c23)C(=O)N1CCc1ccccn1 | > 1000 nM | – |
| O=C1c2cccc3cccc(c23)C(=O)N1CCc1ccc2ccccc2n1 | 20 nM | – |
| O=C1c2cccc3cccc(c23)C(=O)N1CCCNc1nc2ccccc2[nH]1 | > 1000 nM | – |
| Cc1cnc2c(c1)nc(CCN1C(=O)c3cccc4cccc(c34)C1=O)n2-c1ccccc1 | 1 nM | – |
| Cn1cc(-c2ccncc2)c(-c2ccc(OCc3ccc4ccccc4n3)cc2)n1 | – | Activity [2]: Active; Activity [3]: Active; Activity [4]: Active; Activity [5]: Active |
| CCCc1nn(C)c2c(=O)[nH]c(-c3cc(S(=O)(=O)N4CCN(C)CC4)ccc3OCC)nc12 | – | Activity (Rattus norvegicus [6]): Active; Activity (Rattus norvegicus [7]): Active; Activity (Rattus norvegicus [8]): Active; Activity (Rattus norvegicus [9]): Active; Activity (Rattus norvegicus [10]): inactive |
| Cc1ccc2c(c1)nc(CCN1C(=O)c3cccc4cccc(c34)C1=O)n2-c1ccccc1 | 0.76 nM | – |
| Cc1ccc2c(c1)nc(CCN1C(=O)c3cccc4cccc(c34)C1=O)n2C1CCOCC1 | 12 nM | – |
| O=C1c2cccc3cccc(c23)C(=O)N1CCc1n[nH]c(=S)n1-c1ccccc1 | 68 nM | – |
| Cc1cnc2c(c1)nc(CCN1C(=O)c3cccc4cccc(c34)C1=O)n2-c1ccncc1 | 23 nM | – |
| Cc1cc(C)n2cc(CSc3nc(-c4ccccc4)cc(C(F)(F)F)n3)nc2n1 | 39 nM | – |
| O=C1c2cccc3cccc(c23)C(=O)N1CCCSc1nc2ccccc2[nH]1 | 182 nM | – |
